Reference: ChEMBL document CHEMBL3351523 (Bioorg Med Chem, 2014)

Tested on: not listed separately
Experiment: Cytotoxicity against mock-infected human MT4 cells after 96 hrs by MTT assay
Format: cell-based
Settings: not given
How it was run: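 Exponentially growing MT-4 cells were seeded at 1 × 10^5 cells/mL in RPMI-1640 with 10% FBS and held at 37 °C, 5% CO2 with serial compound dilutions. Viability was read by MTT after 96 h. CC50 from linear regression against untreated controls.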

Compound	CC50 at 96 h
FC(F)(F)c1ccc2c(c1)nc(Cc1ccc(Br)cc1)n2C[C@@H]1CCCN2CCCC[C@H]12	13 µM
COc1ccc(Cc2nc3cc(Cl)c(Cl)cc3[nH]2)cc1	29 µM
Nc1ccc(Cc2nc3cc(Cl)c(Cl)cc3[nH]2)cc1	71 µM

Tested on: Poliovirus 1
Experiment: Antiviral activity against Poliovirus type 1 Sabin strain infected in african green monkey Vero 76 cells assessed as reduction in plaque number after 2 days by plaque reduction assay
Format: functional, organism-based
Settings: Enterovirus C, 48 h

Compound	EC50
FC(F)(F)c1ccc2c(c1)nc(Cc1ccc(Br)cc1)n2C[C@@H]1CCCN2CCCC[C@H]12	> 100 µM
COc1ccc(Cc2nc3cc(Cl)c(Cl)cc3[nH]2)cc1	> 100 µM
Nc1ccc(Cc2nc3cc(Cl)c(Cl)cc3[nH]2)cc1	80 µM

Tested on: Reovirus sp.
Experiment: Antiviral activity against Reovirus type-1 infected in BHK21 cells assessed as inhibition of virus-induced cytopathogenicity after 3 to 4 days by MTT assay
Format: functional, organism-based
Settings: BHK-21

Compound	EC50
FC(F)(F)c1ccc2c(c1)nc(Cc1ccc(Br)cc1)n2C[C@@H]1CCCN2CCCC[C@H]12	> 100 µM
COc1ccc(Cc2nc3cc(Cl)c(Cl)cc3[nH]2)cc1	> 100 µM
Nc1ccc(Cc2nc3cc(Cl)c(Cl)cc3[nH]2)cc1	> 100 µM

Tested on: Vaccinia virus
Experiment: Antiviral activity against Vaccinia Virus infected in african green monkey Vero 76 cells assessed as reduction in plaque number after 3 days by plaque reduction assay
Format: functional, organism-based
Settings: Orthopoxvirus vaccinia, 72 h

Compound	EC50
FC(F)(F)c1ccc2c(c1)nc(Cc1ccc(Br)cc1)n2C[C@@H]1CCCN2CCCC[C@H]12	> 100 µM
COc1ccc(Cc2nc3cc(Cl)c(Cl)cc3[nH]2)cc1	> 100 µM
Nc1ccc(Cc2nc3cc(Cl)c(Cl)cc3[nH]2)cc1	> 100 µM

Tested on: Human alphaherpesvirus 1
Experiment: Antiviral activity against HSV1 infected in african green monkey Vero 76 cells assessed as reduction in plaque number after 3 days by plaque reduction assay
Format: functional, organism-based
Settings: Human alphaherpesvirus 1, Vero, 72 h

Compound	EC50
FC(F)(F)c1ccc2c(c1)nc(Cc1ccc(Br)cc1)n2C[C@@H]1CCCN2CCCC[C@H]12	> 100 µM
COc1ccc(Cc2nc3cc(Cl)c(Cl)cc3[nH]2)cc1	> 100 µM
Nc1ccc(Cc2nc3cc(Cl)c(Cl)cc3[nH]2)cc1	> 100 µM

Tested on: Human immunodeficiency virus 1
Experiment: Antiviral activity against HIV1 infected in human MT4 cells assessed as inhibition of virus-induced cytopathogenicity after 4 days by MTT assay
Format: functional, organism-based
Settings: Human immunodeficiency virus 1, MT4, 96 h
How it was run: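 MT-4 cells (1 × 10^4/well in RPMI) were infected acutely with HIV-1 IIIB, 100 CCID50 (m.o.i. 0.01), with serial dilutions from 100 µM, 1:5. After 4 days at 37 °C, protection from virus-induced cytopathogenicity was read by MTT. EC50 came from linear regression against untreated controls.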

Compound	EC50
FC(F)(F)c1ccc2c(c1)nc(Cc1ccc(Br)cc1)n2C[C@@H]1CCCN2CCCC[C@H]12	> 100 µM
COc1ccc(Cc2nc3cc(Cl)c(Cl)cc3[nH]2)cc1	> 100 µM
Nc1ccc(Cc2nc3cc(Cl)c(Cl)cc3[nH]2)cc1	> 100 µM

Tested on: Yellow fever virus
Experiment: Antiviral activity against Yellow fever virus infected in BHK21 cells assessed as inhibition of virus-induced cytopathogenicity after 3 to 4 days by MTT assay
Format: functional, organism-based
Settings: BHK-21

Compound	EC50
FC(F)(F)c1ccc2c(c1)nc(Cc1ccc(Br)cc1)n2C[C@@H]1CCCN2CCCC[C@H]12	> 100 µM
COc1ccc(Cc2nc3cc(Cl)c(Cl)cc3[nH]2)cc1	> 100 µM
Nc1ccc(Cc2nc3cc(Cl)c(Cl)cc3[nH]2)cc1	> 100 µM

Tested on: not listed separately
Experiment: Selectivity index, ratio of CC50 for african green monkey Vero 76 cells to EC50 for Respiratory syncytial virus
Format: toxicity, cell-based
Settings: read-out: Ratio CC50/EC50
How it was run: (§1)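 Mock-infected Vero-76 cells were tested in parallel on the same 24-well plates as the plaque assays (seeding 4 × 10^5 cells/mL, D-MEM with FBS), with serial compound dilutions at 37 °C, 5% CO2. Viability was read after 48–96 h by crystal violet staining. CC50 by linear regression; selectivity index = Vero-76 CC50/EC50 for CVB-5 or RSV.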

Compound	selectivity ratio
FC(F)(F)c1ccc2c(c1)nc(Cc1ccc(Br)cc1)n2C[C@@H]1CCCN2CCCC[C@H]12	> 4
COc1ccc(Cc2nc3cc(Cl)c(Cl)cc3[nH]2)cc1	≥ 20
Nc1ccc(Cc2nc3cc(Cl)c(Cl)cc3[nH]2)cc1	4

Tested on: not listed separately
Experiment: Selectivity index, ratio of CC50 for african green monkey Vero 76 cells to EC50 for Coxsackievirus B5
Format: toxicity, cell-based
Settings: read-out: Ratio CC50/EC50
How it was run: as §1

Compound	selectivity ratio
FC(F)(F)c1ccc2c(c1)nc(Cc1ccc(Br)cc1)n2C[C@@H]1CCCN2CCCC[C@H]12	> 1
Nc1ccc(Cc2nc3cc(Cl)c(Cl)cc3[nH]2)cc1	6.67

Tested on: Respiratory syncytial virus
Experiment: Antiviral activity against Respiratory syncytial virus infected in african green monkey Vero 76 cells assessed as reduction in plaque number after 5 days by plaque reduction assay
Format: functional, organism-based
Settings: human respiratory syncytial virus, 120 h

Compound	EC50
FC(F)(F)c1ccc2c(c1)nc(Cc1ccc(Br)cc1)n2C[C@@H]1CCCN2CCCC[C@H]12	25 µM
COc1ccc(Cc2nc3cc(Cl)c(Cl)cc3[nH]2)cc1	5 µM
Nc1ccc(Cc2nc3cc(Cl)c(Cl)cc3[nH]2)cc1	20 µM

Tested on: Vesicular stomatitis virus
Experiment: Antiviral activity against Vesicular stomatitis virus infected in african green monkey Vero 76 cells assessed as reduction in plaque number after 2 days by plaque reduction assay
Format: functional, organism-based
Settings: 48 h

Compound	EC50
FC(F)(F)c1ccc2c(c1)nc(Cc1ccc(Br)cc1)n2C[C@@H]1CCCN2CCCC[C@H]12	> 100 µM
COc1ccc(Cc2nc3cc(Cl)c(Cl)cc3[nH]2)cc1	> 100 µM
Nc1ccc(Cc2nc3cc(Cl)c(Cl)cc3[nH]2)cc1	> 100 µM

Tested on: Coxsackievirus B5
Experiment: Antiviral activity against Coxsackievirus B5 infected in african green monkey Vero 76 cells assessed as reduction in plaque number after 3 days by plaque reduction assay
Format: functional, organism-based
Settings: Enterovirus B, 72 h

Compound	EC50
FC(F)(F)c1ccc2c(c1)nc(Cc1ccc(Br)cc1)n2C[C@@H]1CCCN2CCCC[C@H]12	> 100 µM
COc1ccc(Cc2nc3cc(Cl)c(Cl)cc3[nH]2)cc1	> 100 µM
Nc1ccc(Cc2nc3cc(Cl)c(Cl)cc3[nH]2)cc1	12 µM

Tested on: not listed separately
Experiment: Cytotoxicity against mock-infected BHK21 cells after 48 to 96 hrs by MTT assay
Format: functional
Settings: Mesocricetus auratus, BHK-21
How it was run: (§2)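 Mock-infected MDBK (6 × 10^5 cells/mL; MEM-E, 10% horse serum, 1 mM pyruvate) or BHK (1 × 10^6 cells/mL; MEM-E, 10% FBS) cells were incubated at 37 °C, 5% CO2 with serial dilutions from 100 µM, 1:5. Viability by MTT after 48–96 h. CC50 from linear regression against untreated controls.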

Compound	CC50
FC(F)(F)c1ccc2c(c1)nc(Cc1ccc(Br)cc1)n2C[C@@H]1CCCN2CCCC[C@H]12	20 µM
COc1ccc(Cc2nc3cc(Cl)c(Cl)cc3[nH]2)cc1	19 µM
Nc1ccc(Cc2nc3cc(Cl)c(Cl)cc3[nH]2)cc1	43 µM

Tested on: Bovine viral diarrhea virus 1
Experiment: Antiviral activity against Bovine viral diarrhea virus infected in MDBK cells assessed as inhibition of virus-induced cytopathogenicity after 3 to 4 days by MTT assay
Format: functional, organism-based
Settings: Bovine viral diarrhea virus isolates and strains

Compound	EC50
FC(F)(F)c1ccc2c(c1)nc(Cc1ccc(Br)cc1)n2C[C@@H]1CCCN2CCCC[C@H]12	> 100 µM
COc1ccc(Cc2nc3cc(Cl)c(Cl)cc3[nH]2)cc1	> 100 µM
Nc1ccc(Cc2nc3cc(Cl)c(Cl)cc3[nH]2)cc1	22 µM

Tested on: not listed separately
Experiment: Cytotoxicity against mock-infected MDBK cells after 48 to 96 hrs by MTT assay
Format: cell-based, Bos taurus
Settings: cattle
How it was run: as §2

Compound	CC50
FC(F)(F)c1ccc2c(c1)nc(Cc1ccc(Br)cc1)n2C[C@@H]1CCCN2CCCC[C@H]12	40 µM
COc1ccc(Cc2nc3cc(Cl)c(Cl)cc3[nH]2)cc1	17 µM
Nc1ccc(Cc2nc3cc(Cl)c(Cl)cc3[nH]2)cc1	62 µM

Tested on: not listed separately
Experiment: Cytotoxicity against mock-infected african green monkey Vero 76 cells after 48 to 96 hrs by MTT assay
Format: cell-based
Settings: chlorocebus sabaeus, mock-infected Vero 76 cells

Compound	CC50
FC(F)(F)c1ccc2c(c1)nc(Cc1ccc(Br)cc1)n2C[C@@H]1CCCN2CCCC[C@H]12	> 100 µM
COc1ccc(Cc2nc3cc(Cl)c(Cl)cc3[nH]2)cc1	> 100 µM
Nc1ccc(Cc2nc3cc(Cl)c(Cl)cc3[nH]2)cc1	80 µM
